Results on one compound are retold here after ChEMBL document CHEMBL4393678, “Novel Tetrahydroquinazolinamines as Selective Histamine 3 Receptor Antagonists for the Treatment of Obesity” (J Med Chem, 2019).

The structures appear in SMILES notation. Calls of active or inactive are those of the source. The rule behind the calls is not given here.

Data set [1] deals with Histamine H1 receptor (Homo sapiens) (UniProt P35367). The data set can be described thus: Agonist activity at H1R (unknown origin) expressed in HEK293 cells harboring luc2P/NFAT-RE plasmid at 10 uM after 6 to 8 hrs by luciferase reporter gene assay. It counts as cell-based. The method in brief:
(§1)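 NFAT-RE luciferase assay in HEK293T cells transiently co-transfected with luc2P/NFAT-RE plasmid and receptor plasmid. Cells plated in DMEM and incubated overnight at 37 °C, 5% CO₂. Compounds and reference ligands applied for 6-8 h. Luciferase read after adding Bright-Glo substrate (1 mg/ml final).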

Data set [2] deals with Mus musculus. The data set can be described thus: Anti-obesity activity in 16 hrs fasted high fat diet-induced obese C57BL/6J mouse model assessed as change in blood glucose level at 10 to 20 mg/kg, po treated prior to glucose addition measured after 15 to 120 mins by IPGTT. It counts as functional, organism-based. The method in brief:
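Mice fasted 16 h; baseline tail-vein glucose read by glucometer. Glucose given i.p. at 2 g/kg (C57BL/6J) or 1 g/kg (db/db).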

Data set [3] is described as follows: Tmax in C57BL/6J mouse brain at 20 mg/kg, po by LC-MS/MS analysis. It counts as ADME, organism-based. The method, boiled down: (§2)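 Male C57BL/6J mice (6-8 weeks, 20 ± 5 g) fasted overnight (12-16 h) got a single 20 mg/kg oral dose as 2.5 mg/mL suspension in 1% w/v gum acacia; n=5 per time point. Serum and brain (PBS homogenate 1:6 w/v) sampled up to 24 h. Parent and demethylated metabolite quantified by LC-MS/MS after liquid-liquid extraction (C18, MRM, phenacetin internal standard; linear 0.25-200 ng/mL). Two-compartment open model fit.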

In data set [4] the target is Histamine H4 receptor (Homo sapiens) (UniProt Q9H3N8). The data set can be described thus: Agonist activity at recombinant human Gi-coupled H4 receptor expressed in HEK293T cells assessed as inhibition of forskolin-stimulated cAMP accumulation at 10 uM preincubated for 10 to 15 followed by forskolin-stimulation by Glo-sensor assay. In kind it is functional, cell-based.
Sequence of Histamine H4 receptor (Homo sapiens) (Q9H3N8 whole entry): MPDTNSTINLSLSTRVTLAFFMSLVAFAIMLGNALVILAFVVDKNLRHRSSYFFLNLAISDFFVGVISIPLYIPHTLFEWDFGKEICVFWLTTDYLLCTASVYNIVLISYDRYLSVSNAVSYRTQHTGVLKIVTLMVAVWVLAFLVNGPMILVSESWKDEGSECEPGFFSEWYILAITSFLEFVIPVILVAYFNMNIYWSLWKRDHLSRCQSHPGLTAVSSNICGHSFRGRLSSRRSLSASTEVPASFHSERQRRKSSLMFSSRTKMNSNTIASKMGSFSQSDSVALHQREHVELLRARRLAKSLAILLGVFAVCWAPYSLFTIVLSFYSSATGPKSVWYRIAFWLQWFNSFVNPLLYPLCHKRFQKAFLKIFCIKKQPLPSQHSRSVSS

A short description of data set [5]: AUClast in C57BL/6J mouse brain assessed as 4-(2-Amino-8-methyl-5,6,7,8-tetrahydroquinazolin-4-yl)phenol level at 20 mg/kg, po by LC-MS/MS analysis. In kind it is ADME, organism-based. On the set-up: dose 20 mg/kg, time 0 - last, route oral. The settings on record: in vivo. The method in brief: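 Male C57BL/6J mice, 6-8 weeks, 20 ± 5 g, fasted overnight (12-16 h), n = 5 per time point. Single 20 mg/kg oral dose given by feeding needle as a 2.5 mg/mL suspension in 1% w/v gum acacia and water. Serum and brain (homogenized 1:6 w/v in PBS) sampled up to 24 h. Liquid-liquid extraction, then LC-MS/MS in positive MRM mode with phenacetin as internal standard. Linear range 0.25-200 ng/mL. Non-compartmental and compartmental analysis.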

In data set [6] the test system is Mus musculus. The experiment in a line: Anti-obesity activity in high fat diet-induced obese C57BL/6J mouse model assessed as change in blood TG level at 10 to 20 mg/kg, po measured after 6 weeks. It counts as functional, organism-based. The method, boiled down:
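At the end of treatment (six weeks HFD, four weeks db/db), mice euthanized with avertin 350 mg/kg. Blood taken by cardiac puncture into 3.8% sodium citrate. Plasma separated at 4000 rpm and stored at -80 °C. TG, TC, HDLc and LDLc measured on a bio-analyzer.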

Data set [7] deals with Kappa-type opioid receptor (Homo sapiens) (UniProt P41145). The data set can be described thus: Agonist activity at Gi-coupled KOR (unknown origin) expressed in HEK293T cells assessed as inhibition of forskolin-stimulated cAMP accumulation preincubated for 10 to 15 followed by forskolin-stimulation by Glo-sensor assay. It counts as functional, cell-based.
Sequence of Kappa-type opioid receptor (Homo sapiens) (P41145 whole entry): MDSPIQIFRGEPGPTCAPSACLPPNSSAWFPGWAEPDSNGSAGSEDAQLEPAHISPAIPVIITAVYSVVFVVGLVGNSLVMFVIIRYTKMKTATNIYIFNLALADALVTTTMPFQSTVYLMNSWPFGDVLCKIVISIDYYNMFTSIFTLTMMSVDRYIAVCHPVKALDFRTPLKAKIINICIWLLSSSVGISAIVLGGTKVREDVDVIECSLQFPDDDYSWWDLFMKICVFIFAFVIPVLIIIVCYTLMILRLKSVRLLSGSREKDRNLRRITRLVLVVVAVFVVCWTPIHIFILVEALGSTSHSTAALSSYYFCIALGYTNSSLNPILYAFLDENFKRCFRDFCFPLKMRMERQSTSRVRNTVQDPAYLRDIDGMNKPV
Data set [8] is described as follows: Toxicity in lean C57BL/6J mouse assessed as effect on cumulative food intake at 20 mg/kg, po. In kind it is organism-based. The settings on record: in vivo. The method, boiled down:
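Lean male C57BL/6J mice fasted 12 h (8 am-8 pm, water available), singly housed, given 20 mg/kg orally in 5% gum acacia/saline or vehicle. Cumulative food intake measured over 4 h night phase (9 pm-1 am) starting 30 min after dosing.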

For data set [9], the system named is Mus musculus. The experiment in a line: Anti-obesity activity in 16 hrs fasted db/db-induced obese C57BL/6J mouse model assessed as change in blood TG level at 20 mg/kg, po measured after 6 weeks. It counts as functional, organism-based.
Data set [10] can be described thus: Toxicity in lean C57BL/6J mouse assessed as change in body weight at 20 mg/kg, po measured after 6 weeks. In kind it is organism-based. Conditions: in vivo, 1008 h.
The target of a further data set is Histamine H3 receptor (Homo sapiens, UniProt Q9Y5N1). The data set can be described thus: Antagonist activity at recombinant human Gi-coupled H3 receptor expressed in HEK293T cells assessed as reduction in histamine-induced inhibition of forskolin-stimulated cAMP accumulation preincubated for 10 to 15 followed by histamine addition for 10 mins and subsequent forskolin-stimulation by Glo-sensor assay. In kind it is functional, cell-based.
Sequence of Histamine H3 receptor (Q9Y5N1 whole entry): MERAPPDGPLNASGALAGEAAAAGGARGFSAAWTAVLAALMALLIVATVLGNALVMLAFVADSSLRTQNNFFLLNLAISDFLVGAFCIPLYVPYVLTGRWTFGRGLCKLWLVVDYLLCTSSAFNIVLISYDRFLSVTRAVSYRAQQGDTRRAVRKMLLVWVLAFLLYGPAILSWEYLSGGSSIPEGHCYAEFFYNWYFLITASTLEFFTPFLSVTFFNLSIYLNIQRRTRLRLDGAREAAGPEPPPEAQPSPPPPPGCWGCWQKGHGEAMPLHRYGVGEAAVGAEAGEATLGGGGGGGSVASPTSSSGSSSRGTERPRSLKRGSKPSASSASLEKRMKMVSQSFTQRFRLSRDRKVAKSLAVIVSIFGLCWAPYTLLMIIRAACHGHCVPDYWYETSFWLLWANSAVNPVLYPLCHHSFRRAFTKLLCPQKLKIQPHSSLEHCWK

Data set [11] deals with T1, Muscarinic acetylcholine receptor M1 (Homo sapiens) (UniProt P11229).
T1 sequence (whole entry): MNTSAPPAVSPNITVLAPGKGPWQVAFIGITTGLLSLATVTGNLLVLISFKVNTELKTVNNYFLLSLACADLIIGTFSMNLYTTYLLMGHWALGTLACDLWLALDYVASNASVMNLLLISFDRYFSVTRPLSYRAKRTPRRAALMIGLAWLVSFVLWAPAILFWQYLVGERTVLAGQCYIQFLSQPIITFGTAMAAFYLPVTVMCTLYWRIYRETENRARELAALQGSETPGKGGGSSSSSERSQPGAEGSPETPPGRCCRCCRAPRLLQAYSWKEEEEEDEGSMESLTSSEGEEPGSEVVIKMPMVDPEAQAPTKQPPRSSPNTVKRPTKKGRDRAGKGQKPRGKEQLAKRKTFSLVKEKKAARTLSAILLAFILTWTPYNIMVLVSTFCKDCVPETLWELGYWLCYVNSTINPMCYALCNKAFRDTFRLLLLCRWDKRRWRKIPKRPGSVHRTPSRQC
The experiment in a line: Antagonist activity at M1R (unknown origin) expressed in HEK293 cells harboring luc2P/NFAT-RE plasmid at 10 uM after 6 to 8 hrs by luciferase reporter gene assay. In kind it is cell-based. The method, boiled down: as §1

Data set [12] can be described thus: fCmax in C57BL/6J mouse brain by equilibrium dialysis method. It counts as ADME, tissue-based. The method, boiled down:
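Unbound brain level derived from brain concentration after 20 mg/kg oral dose, multiplied by unbound fraction from brain-homogenate equilibrium dialysis; given at Cmax and at 4 h.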

In data set [13] the test system is Mus musculus. The experiment in a line: Anti-obesity activity in 16 hrs fasted db/db-induced obese C57BL/6J mouse model assessed as change in blood HDL level at 20 mg/kg, po measured after 6 weeks. In kind it is functional, organism-based.
The nature of data set [14]: Half life in C57BL/6J mouse brain assessed as 4-(2-Amino-8-methyl-5,6,7,8-tetrahydroquinazolin-4-yl)phenol level at 20 mg/kg, po by LC-MS/MS analysis. In kind it is ADME, organism-based. Conditions: in vivo. The method in brief:
as §2

Data set [15] has as its system Mus musculus. The experiment in a line: Anti-obesity activity in 16 hrs fasted db/db-induced obese C57BL/6J mouse model assessed as reduction in fasting blood glucose level at 20 mg/kg, po measured after 4 weeks. It counts as functional, organism-based.
Data set [16] addresses D(3) dopamine receptor (Homo sapiens) (UniProt P35462). The data set can be described thus: Antagonist activity at D3 receptor (unknown origin).
Data set [17] has as its target D(1B) dopamine receptor (Homo sapiens) (UniProt P21918). The experiment in a line: Antagonist activity at Gs-coupled D5 receptor (unknown origin) expressed in HEK293T cells assessed as reduction in histamine-induced inhibition of forskolin-stimulated cAMP accumulation preincubated for 10 to 15 followed by histamine addition for 10 mins and subsequent forskolin-stimulation by Glo-sensor assay. It counts as functional, cell-based.

Sequence of D(1B) dopamine receptor (Homo sapiens) (P21918 whole entry): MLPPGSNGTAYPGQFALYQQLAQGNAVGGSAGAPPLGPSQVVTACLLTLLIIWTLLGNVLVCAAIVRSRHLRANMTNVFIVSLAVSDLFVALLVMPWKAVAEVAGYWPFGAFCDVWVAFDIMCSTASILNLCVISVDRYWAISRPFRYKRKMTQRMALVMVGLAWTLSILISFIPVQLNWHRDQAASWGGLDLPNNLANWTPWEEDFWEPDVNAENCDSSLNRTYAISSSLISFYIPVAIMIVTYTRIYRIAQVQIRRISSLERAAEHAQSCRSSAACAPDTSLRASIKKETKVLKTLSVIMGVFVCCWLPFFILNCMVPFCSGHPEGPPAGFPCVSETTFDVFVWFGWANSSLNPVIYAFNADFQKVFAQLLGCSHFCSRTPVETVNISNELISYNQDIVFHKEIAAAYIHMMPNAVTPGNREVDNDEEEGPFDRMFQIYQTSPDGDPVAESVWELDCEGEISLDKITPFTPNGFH
Sequence of Histamine H1 receptor (Homo sapiens) (P35367 whole entry): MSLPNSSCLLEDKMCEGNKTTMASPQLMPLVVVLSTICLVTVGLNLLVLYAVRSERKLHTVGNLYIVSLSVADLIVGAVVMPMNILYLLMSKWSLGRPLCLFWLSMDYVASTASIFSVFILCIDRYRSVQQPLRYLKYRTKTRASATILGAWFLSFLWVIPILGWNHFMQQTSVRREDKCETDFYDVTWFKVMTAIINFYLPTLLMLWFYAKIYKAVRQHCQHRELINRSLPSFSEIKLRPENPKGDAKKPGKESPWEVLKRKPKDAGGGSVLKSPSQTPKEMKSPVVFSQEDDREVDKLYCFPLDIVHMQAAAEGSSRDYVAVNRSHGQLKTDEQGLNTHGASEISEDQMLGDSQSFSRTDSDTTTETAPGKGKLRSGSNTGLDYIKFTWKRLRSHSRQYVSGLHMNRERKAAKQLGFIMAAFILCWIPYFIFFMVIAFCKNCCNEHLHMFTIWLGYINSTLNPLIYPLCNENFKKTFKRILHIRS
Sequence of D(3) dopamine receptor (Homo sapiens) (P35462 whole entry): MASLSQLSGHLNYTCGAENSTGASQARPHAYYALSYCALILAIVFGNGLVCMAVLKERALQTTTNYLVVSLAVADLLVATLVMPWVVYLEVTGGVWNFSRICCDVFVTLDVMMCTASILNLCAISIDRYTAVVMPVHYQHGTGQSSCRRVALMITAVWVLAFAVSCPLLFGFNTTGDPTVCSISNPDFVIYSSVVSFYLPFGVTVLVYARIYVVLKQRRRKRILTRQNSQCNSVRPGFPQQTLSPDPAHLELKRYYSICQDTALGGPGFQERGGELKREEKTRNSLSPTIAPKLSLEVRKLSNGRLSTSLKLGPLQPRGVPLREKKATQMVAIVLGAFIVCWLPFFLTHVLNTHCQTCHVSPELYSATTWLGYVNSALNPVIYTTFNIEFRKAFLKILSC

On to `COc1ccc(-c2nc(N)nc3c2CCCC3C)cc1` (racemic), for which the result (in data set [1]; with Mus musculus [2]; in data set [4]; in the data set with Mus musculus [6]; in the data set with Mus musculus [9]; with Mus musculus [13]) was inactive. Also, in [3], the Tmax is 30 min. In addition, in [5], the AUClast worked out at 100.7 ng·h/mL. The inhibition result in data set [7], in [11], in [16] and in [17] was “inactive” in each case. The Activity result in data set [8] and in [10] was “Non-Toxic” in each case. For the same compound, the IC50 at Histamine H3 receptor came out at 40 nM. The same compound displayed a fCmax in data set [12] of 334.7 nM. Also, in [14], the t1/2 was 72 min. Moreover, in the data set on Mus musculus [15], the result was Active.
